We go through two compounds from ChEMBL document CHEMBL4330057, “Second generation of diazachrysenes: Protection of Ebola virus infected mice and mechanism of action” (Eur J Med Chem, 2019).

Series [1] can be described thus: Drug uptake in C57Bl/6 mouse serum at 10 mg/kg/day, ip qd for 7 days measured on day 5 at 15 to 180 mins post dose by UHPLC/MS analysis. It counts as ADME, organism-based. The conditions noted are these: in vivo, read-out: Drug uptake.
Series [2] is described as follows: Hepatotoxicity in 6 hrs post fertilized transgenic l-fabp:EGFP zebrafish embryo assessed as change in liver area index up to 40 uM up to 120 hrs post fertilization by fluorescence assay. It counts as toxicity, Danio rerio. The settings on record: in vivo. The procedure, abridged:
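Tg(l-fabp:EGFP) zebrafish embryos exposed from 6 hpf. At 120 hpf, liver area index (liver area/lateral body area) and liver fluorescence assessed by in vivo imaging.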

A short description of series [3]: Drug uptake in C57Bl/6 mouse serum at 10 mg/kg/day, ip qd for 7 days measured on day 7 at 5 to 240 mins post dose by UHPLC/MS analysis. The conditions noted are these: in vivo, read-out: Drug uptake. It counts as ADME, organism-based.
Series [4] has as its system Zaire ebolavirus. The series can be described thus: Antiviral activity against Ebolavirus Mayinga infected in Balb/c mouse assessed as protection against viral infection by measuring host survival at 10 mg/kg, ip administered 2 hrs prior to viral infection daily for 6 days and measured for 14 days relative to control. It counts as functional, 1976.
The nature of series [5]: Drug uptake in C57Bl/6 mouse serum at 20 mg/kg/day, ip qd for 7 days measured at 24 hrs post last dose by UHPLC/MS analysis. It counts as ADME, organism-based. The conditions noted are these: read-out: Drug uptake. A digest of the protocol:
(§1)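 Serum from two mice dosed 20 mg/kg/day i.p. taken 24 h after the last dose. Compound quantified by UHPLC/MS and screened for M+2, M+16, M-2 and M+32 products or combinations.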

Series [6] concerns Zaire ebolavirus. In words: Antiviral activity against VSV pseudotyped Ebolavirus Mayinga expressing GFP infected in human HeLa cells assessed as inhibition of viral infection up to 50 uM pre-incubated for 2 hrs followed by viral infection and measured after 8 hrs by high content imaging analysis. It counts as functional, organism-based. The conditions noted are these: 1976. A digest of the protocol:
(§2)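 HeLa cells pretreated 2 h with compound, then infected with rVSV-EBOV-GP-GFP (8 h) or VSV-GFP (6 h), and stained with Cell Mask Deep Red. Relative inhibition = 1 minus (% GFP-expressing cells normalised to mock). Mean ± SD of three replicates, representative of three independent experiments.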

Series [7] in a line: Toxicity in Balb/c mouse infected with Ebolavirus Mayinga assessed as weight loss at 1 to 10 mg/kg, ip administered 2 hrs prior to viral infection daily for 6 days and measured for 14 days. The conditions noted are these: in vivo, 336 h. It counts as organism-based.
Series [8] concerns Zaire ebolavirus. The series can be described thus: Antiviral activity against VSV pseudotyped Ebolavirus Mayinga expressing GFP infected in human HeLa cells assessed as inhibition of viral infection at 2 uM pre-incubated for 2 hrs followed by viral infection and measured after 8 hrs by cell mask deep red staining based assay. It counts as functional, organism-based. The settings on record: 1976. The procedure, abridged: as §2

Series [9] can be described thus: Drug metabolism in C57Bl/6 mouse assessed as oxygenation metabolite formation at 20 mg/kg/day, ip qd for 7 days measured at 24 hrs post last dose by UHPLC/MS analysis. It counts as ADME, organism-based. The settings on record: in vivo. A digest of the protocol:
as §1

Series [10] addresses T1, Cytochrome P450 3A4 (Homo sapiens, UniProt P08684). In words: Inhibition of CYP3A4 (unknown origin) using dibenzylfluorescein as substrate. It counts as ADME. The procedure, abridged: (§3)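 CYP IC50 was taken from the net fluorescent signal after incubation at 37 °C for a set time with active cytochrome P450 enzyme and a fluorescent probe substrate.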
A short description of series [11]: Half life in human liver microsomes. It counts as ADME, Microsome. The procedure, abridged: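 Substrate depletion with mouse or human liver microsomes, 1 h at 37 °C. Clearance (μL/min/mg) and half-life derived.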
A general note: Liver microsomes are vesicles of endoplasmic reticulum, rich in cytochrome P450 enzymes.

Series [12] can be described thus: Stability in plasma (unknown origin) after 1 hr at 37 degC. The settings on record: read-out: Stability. It counts as ADME, cell-free. A digest of the protocol:
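Compound was incubated in plasma for 1 h at 37 °C, and the percent remaining was reported.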

A further series deals with Cytochrome P450 2D6 (Homo sapiens, UniProt P10635). In words: Inhibition of CYP2D6 (unknown origin) using 3-(2-(N, N-Diethyl-N-methylamino)ethyl)-7-Methoxy-4-Methylcoumarin as substrate. The conditions noted are these: read-out: INH. It counts as ADME. A digest of the protocol:
as §3

The nature of series [13]: Acute toxicity in C57Bl/6 mouse assessed as effect on behavior at 20 mg/kg/day, ip qd for 7 days measured twice daily for 28 days. The settings on record: in vivo, 672 h. It counts as organism-based. A digest of the protocol: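 Six healthy mice received 20 mg/kg i.p. once daily for seven doses. Behaviour and appearance observed twice daily for 28 days after the last dose.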

Series [14] deals with T1, Cytochrome P450 3A4. The series can be described thus: Inhibition of CYP3A4 (unknown origin) using 7-benzyloxy-4-trifluoromethylcoumarin as substrate. It counts as ADME. A digest of the protocol: as §3
A short description of series [15]: Apparent permeability from basolateral to apical side in MDCK cells. It counts as ADME, cell-based, Canis lupus familiaris. The conditions noted are these: dog. A digest of the protocol:
(§4)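 Apparent permeability measured in MDCK cell monolayers, apical→basolateral and basolateral→apical directions, three biological replicates.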

The subject of series [16] is Vesicular stomatitis virus. The series can be described thus: Antiviral activity against VSV expressing GFP infected in human HeLa cells assessed as inhibition of viral infection at 0.1 uM pre-incubated for 2 hrs followed by viral infection and measured after 6 hrs by cell mask deep red staining based assay. It counts as functional, organism-based. The procedure, abridged: as §2

Series [17] in a line: Drug metabolism in C57Bl/6 mouse assessed as bis-oxygenation metabolite formation at 20 mg/kg/day, ip qd for 7 days measured at 24 hrs post last dose by UHPLC/MS analysis. It counts as ADME, organism-based. The conditions noted are these: in vivo. A digest of the protocol:
as §1

Series [18] is described as follows: Solubility of the compound in deionized water. It counts as physicochemical.
In series [19] the test system is Zaire ebolavirus. The series can be described thus: Antiviral activity against Ebolavirus Mayinga infected in ip dosed Balb/c mouse assessed as protection against viral infection administered 2 hrs prior to viral infection daily for 6 days and measured for 14 days. It counts as functional, organism-based. The conditions noted are these: 1976.
Series [20] in a line: Drug metabolism in C57Bl/6 mouse assessed as dehydrogenation metabolite formation at 20 mg/kg/day, ip qd for 7 days measured at 24 hrs post last dose by UHPLC/MS analysis. It counts as ADME, organism-based. The conditions noted are these: in vivo. The procedure, abridged:
as §1

Series [21] is described as follows: Apparent permeability from apical to basolateral side in MDCK cells. It counts as ADME, cell-based, Canis lupus familiaris. The conditions noted are these: dog. A digest of the protocol:
as §4

The nature of series [22]: Drug metabolism in C57Bl/6 mouse assessed as reduction metabolite formation at 20 mg/kg/day, ip qd for 7 days measured at 24 hrs post last dose by UHPLC/MS analysis. The settings on record: in vivo. It counts as ADME, organism-based. The procedure, abridged:
as §1

As usually defined, the half-life is how long it takes for the measured level to halve. A high value points to slow decline. As usually defined, the Papp B→A is the apparent permeability from the basolateral to the apical side of a cell layer. The solubility is how much of the substance goes into solution per volume. A high value points to a readily soluble substance. As usually defined, the Papp A→B is how fast a substance crosses the layer from the apical side.

Activity calls are given as the source filed them. No cut-off for these calls is given here. A value given as a limit tells only on which side of the number the result lay.

T1 sequence (P08684 whole entry): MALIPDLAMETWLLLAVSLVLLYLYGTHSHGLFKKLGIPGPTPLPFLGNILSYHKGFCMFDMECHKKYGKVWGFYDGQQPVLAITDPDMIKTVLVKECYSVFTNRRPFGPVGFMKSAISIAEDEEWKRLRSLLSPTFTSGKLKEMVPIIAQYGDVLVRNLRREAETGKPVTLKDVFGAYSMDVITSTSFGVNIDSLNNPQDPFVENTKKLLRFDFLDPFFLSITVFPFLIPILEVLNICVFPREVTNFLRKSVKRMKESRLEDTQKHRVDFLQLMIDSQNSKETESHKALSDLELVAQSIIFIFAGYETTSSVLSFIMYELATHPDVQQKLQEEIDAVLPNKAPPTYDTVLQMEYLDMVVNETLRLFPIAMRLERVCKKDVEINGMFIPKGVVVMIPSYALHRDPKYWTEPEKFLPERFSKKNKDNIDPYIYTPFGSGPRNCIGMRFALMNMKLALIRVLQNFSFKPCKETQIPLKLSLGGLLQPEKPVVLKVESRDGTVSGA
Chain of Cytochrome P450 2D6 (P10635 whole entry): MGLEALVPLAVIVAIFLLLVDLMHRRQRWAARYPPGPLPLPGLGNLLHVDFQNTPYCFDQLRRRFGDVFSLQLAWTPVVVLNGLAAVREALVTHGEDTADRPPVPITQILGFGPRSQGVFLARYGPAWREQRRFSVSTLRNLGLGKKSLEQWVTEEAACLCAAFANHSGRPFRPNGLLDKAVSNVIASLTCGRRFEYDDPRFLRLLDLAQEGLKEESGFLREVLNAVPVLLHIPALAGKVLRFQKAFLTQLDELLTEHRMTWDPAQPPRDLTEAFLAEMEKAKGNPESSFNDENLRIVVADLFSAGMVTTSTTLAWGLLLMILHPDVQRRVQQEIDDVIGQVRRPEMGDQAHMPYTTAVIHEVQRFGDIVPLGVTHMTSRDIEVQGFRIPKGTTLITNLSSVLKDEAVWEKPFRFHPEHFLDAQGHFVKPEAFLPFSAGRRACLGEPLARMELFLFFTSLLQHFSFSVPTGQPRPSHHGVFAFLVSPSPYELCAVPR

As for `Cl.Cl.Cl.Cl.c1cc(NCCN2CCOCC2)c2ccc3c(ccc4c(NCCN5CCOCC5)ccnc43)c2n1`, the concentration lay within 460 to 1030 nM in [1] and 460 to 650 nM in series [3]. The Activity result in series [2] is “Non-Toxic”.
Consider `Cl.Cl.Cl.Cl.c1cc(NCCCCN2CCOCC2)c2ccc3c(ccc4c(NCCN5CCOCC5)ccnc43)c2n1`, for which the Activity in the series on Zaire ebolavirus [4] is 100%; in series [7], “Non-Toxic”; in series [13] it was “Non-Toxic”; with Zaire ebolavirus [19], “Dose-dependent effect”. In series [5], the concentration at 24 h lay in the range of 350 to 1200 nM. Besides, the outcome in the series with Zaire ebolavirus [6] and with Zaire ebolavirus [8] was Active. In addition, the Drug metabolism result in [9], in series [17], in series [20] and in series [22] was “Metabolite_Notdetected” each time. In addition, the INH on Cytochrome P450 3A4 [10] and at Cytochrome P450 3A4 [14] was greater than 10 µM each time. In addition, the half-life in [11] was 42.1 min. Moreover, the remaining at 1 h in series [12] came out at 60%. Also, the IC50 on Cytochrome P450 2D6 was greater than 10 µM. Moreover, the Papp B→A in series [15] is 43.2 to 67.3 ×10⁻⁶ cm/s. Further, in [16], the outcome was inactive. The solubility in series [18] was no less than 25 mg/mL. The Papp A→B in series [21] was 39.3 to 67.2 ×10⁻⁶ cm/s.
